Activity calls are given as the source filed them. The calls are words filed in the database; no cut-off is given here.
How the values were obtained:
Renin [1] = target: T1, Renin (Homo sapiens, UniProt P00797); experiment: Inhibition of human recombinant renin
T1 sequence (P00797 whole entry): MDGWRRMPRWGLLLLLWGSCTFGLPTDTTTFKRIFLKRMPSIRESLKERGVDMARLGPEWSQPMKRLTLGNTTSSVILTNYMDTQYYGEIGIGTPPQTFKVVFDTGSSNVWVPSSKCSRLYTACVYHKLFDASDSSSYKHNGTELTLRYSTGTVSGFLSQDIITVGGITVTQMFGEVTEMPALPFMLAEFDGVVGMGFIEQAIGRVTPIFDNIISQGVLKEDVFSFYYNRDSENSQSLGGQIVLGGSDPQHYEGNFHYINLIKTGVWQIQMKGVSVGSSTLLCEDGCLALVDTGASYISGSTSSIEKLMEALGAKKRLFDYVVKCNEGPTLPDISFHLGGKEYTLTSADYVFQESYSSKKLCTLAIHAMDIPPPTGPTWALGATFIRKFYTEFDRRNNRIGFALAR

Renin [2] = target: T1, Renin; experiment: Inhibition of human recombinant renin in presence of human plasma by competitive radioimmunoassay; type: cell-free
[3] = Clearance in rat at 2 mg/kg, iv; type: ADME, organism-based; set-up: dose 2 mg/kg, route intravenous; details: in vivo
Procedure, shortened: (§1)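 Rats dosed with the fumarate salt at 10 mg/kg by oral route and 2 mg/kg intravenously. Plasma concentrations measured over time, and PK parameters derived from them.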

[4] = Cmax in rat at 10 mg/kg, po and 2 mg/kg, iv; type: ADME, organism-based; details: in vivo; procedure, shortened: as §1
[5] = Oral bioavailability in rat at 10 mg/kg; type: ADME, organism-based; details: in vivo; procedure, shortened: as §1
[6] = AUC (infinity) in rat at 10 mg/kg, po and 2 mg/kg, iv; type: ADME, organism-based; details: plasma; procedure, shortened: as §1
[7] = Tmax in rat at 10 mg/kg, po and 2 mg/kg, iv; type: ADME, organism-based; details: in vivo; procedure, shortened: as §1
[8] = AUC (0 to t) in rat at 10 mg/kg, po and 2 mg/kg, iv; type: ADME, organism-based; details: plasma; procedure, shortened: as §1
[9] = Half life in rat at 10 mg/kg, po and 2 mg/kg, iv; type: ADME, organism-based; details: in vivo; procedure, shortened: as §1
Rattus norvegicus = experiment: Antihypertensive activity in double transgenic rat model assessed as reduction in blood pressure at 60 mg/kg, po administered on day 2 and day 3 after vehicle treatment on day 1; type: functional, organism-based; set-up: dose 60 mg/kg
Procedure, shortened: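 Telemetered double transgenic rats carrying human angiotensinogen and human renin genes (n = 4). Vehicle given on day 1 with blood pressure monitored over 24 h. Oral gavage at 60 mg/kg at t = 24 h and 48 h, with blood pressure followed continuously by telemetry.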

IC50 (Renin [1]) [µM]	IC50 (Renin [2]) [µM]	SMILES	other results
0.0055	0.19	CCOCCCO[C@@H](c1cccc(Cl)c1)[C@@H]1CCCN(C(=O)N[C@H](CN)CC2CCCCC2)C1	
0.764		CNC[C@H](CC1CCCCC1)NC(=O)N1CCC[C@@H]([C@@H](OCCCO)c2cccc(Cl)c2)C1	
0.0025	0.067	CNC[C@H](CC1CCCCC1)NC(=O)N1CCC[C@@H]([C@@](O)(CCCCOC)c2cccc(C)c2)C1	
0.004	0.061	CNC[C@H](CC1CCCCC1)NC(=O)N1CCC[C@@H]([C@@](O)(CCCCOC)c2ccccc2F)C1	
0.037	0.086	CNC[C@H](CC1CCCCC1)NC(=O)N1CCC[C@@H]([C@@](O)(CCCCOC)c2cccc(C#N)c2)C1	
0.039	0.369	CNC[C@H](CC1CCCCC1)NC(=O)N1CCC[C@@H]([C@@H](OCCCOC)c2cccc(Cl)c2F)C1	

The next lines start with the compound.

SMILES	IC50 (Renin [1]) [µM]	IC50 (Renin [2]) [µM]	other results
CCc1cccc([C@](O)(CCCCOC)[C@@H]2CCCN(C(=O)N[C@H](CNC)CC3CCCCC3)C2)c1	0.009	0.285	
CCNC[C@H](CC1CCCCC1)NC(=O)N1CCC[C@@H]([C@@](O)(CCCCOC)c2cccc(Cl)c2)C1	0.006	0.154	
COCCCC[C@@](O)(c1ccccc1)[C@@H]1CCCN(C(=O)N[C@H](CN)CC2CCCCC2)C1	0.021	0.165	
COCCCOc1cc(C[C@@H](C[C@H](N)[C@@H](O)C[C@H](C(=O)NCC(C)(C)C(N)=O)C(C)C)C(C)C)ccc1OC.COCCCOc1cc(C[C@@H](C[C@H](N)[C@@H](O)C[C@H](C(=O)NCC(C)(C)C(N)=O)C(C)C)C(C)C)ccc1OC.O=C(O)/C=C/C(=O)O [ALISKIREN FUMARATE]			clearance [3]: 55 mL/min/kg; Cmax [4]: 4 ng/mL; bioavailability [5]: 1.2%; AUC(0-inf) [6]: 31 ng·h/mL; Tmax [7]: 0.1 h
CCOCCCC[C@@](O)(c1ccccc1)[C@@H]1CCCN(C(=O)N[C@H](CN)CC2CCCCC2)C1	0.038	0.49	
CNC[C@H](CC1CCCCC1)NC(=O)N1CCC[C@@H]([C@@](O)(CCCCOC)c2ccccc2)C1.O=C(O)/C=C/C(=O)O			clearance [3]: 66 mL/min/kg; Cmax [4]: 101 ng/mL; AUC(0-t) [8]: 547 ng·h/mL; bioavailability [5]: 33.6%; AUC(0-inf) [6]: 689 ng·h/mL; Tmax [7]: 2 h
CNC[C@H](CC1CCCCC1)NC(=O)N1CCC[C@@H]([C@@](O)(CCCCOC)c2cccc(OC)c2)C1	0.013	0.088	
CNC[C@H](CC1CCCCC1)NC(=O)N1CCC[C@@H]([C@@](O)(CCCCOC)c2cccc(Cl)c2F)C1	0.0001	0.027	
CCOCCCO[C@@H](c1ccccc1)[C@@H]1CCCN(C(=O)N[C@H](CN)CC2CCCCC2)C1	0.055		
CNC[C@H](CC1CCCCC1)NC(=O)N1CCC[C@@H]([C@@](O)(CCCCOC)c2cccc(F)c2)C1.O=C(O)/C=C/C(=O)O			clearance [3]: 59 mL/min/kg; Cmax [4]: 83 ng/mL; AUC(0-t) [8]: 433 ng·h/mL; bioavailability [5]: 21.1%; AUC(0-inf) [6]: 510 ng·h/mL; half-life [9]: 9.6 h; Tmax [7]: 2.7 h
CNC[C@H](CC1CCCCC1)NC(=O)N1CCC[C@@H]([C@@H](OCCCOC)c2cccc(F)c2)C1	0.058		
CCOCCCC[C@@](O)(c1ccccc1)[C@@H]1CCCN(C(=O)N[C@H](CNC)CC2CCCCC2)C1	0.016	0.162	
CNC[C@H](CC1CCCCC1)NC(=O)N1CCC[C@@H]([C@@](O)(CCCCOC)c2cccc(Cl)c2)C1			Activity (Rattus norvegicus): Active
CNC[C@H](CC1CCCCC1)NC(=O)N1CCC[C@@H]([C@@](O)(CCCCOC)c2cc(C)ccc2F)C1	0.0035	0.067	
CNC[C@H](CC1CCCCC1)NC(=O)N1CCC[C@@H]([C@@](O)(CCCCOC)c2cc(F)cc(Cl)c2)C1	0.0009	0.028	
COCCCO[C@@H](c1ccccc1)[C@@H]1CCCN(C(=O)N[C@H](CN)CC2CCCCC2)C1	0.308		
